Target: Integrin alpha-IIb/beta-3 (Homo sapiens, UniProt P05106+P08514)
Assay: The compound was tested for the inhibition of fibrinogen receptor
Format: protein-complex assay
Method in brief: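 Solid-phase ELISA: human fibrinogen (10 µg/mL) coated, BSA-blocked; samples plus purified human platelet GPIIbIIIa (40 µg/mL) incubated 1 h at room temperature. Bound receptor detected with anti-GPIIbIIIa antibody AP3 (1 µg/mL, 1 h), then goat anti-mouse HRP (1 h); OPD/H2O2 at pH 5, stopped with H2SO4, absorbance 492-405 nm. IC50 from four-parameter fit; n ≥ 3.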

Integrin alpha-IIb/beta-3, sequence (P05106 27-788 limits assumed): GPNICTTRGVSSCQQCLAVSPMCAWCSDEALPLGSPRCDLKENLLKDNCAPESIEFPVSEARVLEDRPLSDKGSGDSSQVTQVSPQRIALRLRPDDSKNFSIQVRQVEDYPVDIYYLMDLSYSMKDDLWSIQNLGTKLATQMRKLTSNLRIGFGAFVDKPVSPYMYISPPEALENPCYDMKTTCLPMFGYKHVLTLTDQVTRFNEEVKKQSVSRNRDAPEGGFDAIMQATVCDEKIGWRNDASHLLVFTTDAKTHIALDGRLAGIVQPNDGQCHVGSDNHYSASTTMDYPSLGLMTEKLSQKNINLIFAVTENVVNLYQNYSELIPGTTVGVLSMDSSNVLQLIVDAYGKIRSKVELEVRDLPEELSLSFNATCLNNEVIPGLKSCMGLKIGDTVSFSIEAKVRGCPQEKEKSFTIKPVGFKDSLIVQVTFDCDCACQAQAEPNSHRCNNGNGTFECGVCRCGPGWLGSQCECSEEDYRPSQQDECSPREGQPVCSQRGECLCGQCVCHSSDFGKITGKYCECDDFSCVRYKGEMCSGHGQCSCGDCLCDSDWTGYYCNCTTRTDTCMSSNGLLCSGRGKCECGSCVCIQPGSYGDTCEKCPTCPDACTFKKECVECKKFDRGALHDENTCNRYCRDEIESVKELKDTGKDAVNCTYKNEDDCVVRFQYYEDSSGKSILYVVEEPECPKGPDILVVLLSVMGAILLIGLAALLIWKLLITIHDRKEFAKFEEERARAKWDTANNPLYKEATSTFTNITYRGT
Integrin alpha-IIb/beta-3, sequence (P08514 32-887 limits assumed): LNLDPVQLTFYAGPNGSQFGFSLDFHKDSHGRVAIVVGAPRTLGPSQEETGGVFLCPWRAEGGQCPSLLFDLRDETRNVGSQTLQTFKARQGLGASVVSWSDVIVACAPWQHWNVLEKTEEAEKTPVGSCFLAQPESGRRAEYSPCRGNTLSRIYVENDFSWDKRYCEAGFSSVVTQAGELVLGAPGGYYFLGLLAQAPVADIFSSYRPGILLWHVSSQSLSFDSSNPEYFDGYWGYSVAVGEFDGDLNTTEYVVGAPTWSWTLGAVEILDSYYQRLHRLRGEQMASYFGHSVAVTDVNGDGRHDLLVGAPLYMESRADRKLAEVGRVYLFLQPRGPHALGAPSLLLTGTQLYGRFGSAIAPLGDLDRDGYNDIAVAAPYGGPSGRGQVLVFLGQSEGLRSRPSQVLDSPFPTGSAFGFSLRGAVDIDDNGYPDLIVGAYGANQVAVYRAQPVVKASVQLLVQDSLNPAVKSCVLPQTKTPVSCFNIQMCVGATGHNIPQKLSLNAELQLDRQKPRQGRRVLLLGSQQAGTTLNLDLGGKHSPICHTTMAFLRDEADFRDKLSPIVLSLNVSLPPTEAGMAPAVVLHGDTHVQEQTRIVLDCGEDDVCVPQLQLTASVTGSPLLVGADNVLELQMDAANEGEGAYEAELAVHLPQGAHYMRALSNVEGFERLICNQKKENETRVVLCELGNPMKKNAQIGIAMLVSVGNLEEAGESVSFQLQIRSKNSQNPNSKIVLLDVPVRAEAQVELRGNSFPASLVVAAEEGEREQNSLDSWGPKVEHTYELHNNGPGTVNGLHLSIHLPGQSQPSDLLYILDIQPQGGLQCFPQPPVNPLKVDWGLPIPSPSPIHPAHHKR
Integrin alpha-IIb/beta-3, sequence (P08514 891-1039 limits assumed): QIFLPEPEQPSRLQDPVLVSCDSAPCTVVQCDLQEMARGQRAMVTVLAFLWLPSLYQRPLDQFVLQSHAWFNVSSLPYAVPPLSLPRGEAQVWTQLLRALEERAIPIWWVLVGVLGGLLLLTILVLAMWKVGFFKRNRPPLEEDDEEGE

| SMILES | IC50 [nM] |
| --- | --- |
| C[C@H](O)[C@H]1NC(=O)CSC[C@@H](C(=O)O)NC(=O)[C@H](CC(=O)O)NC(=O)CNC(=O)[C@H](CCCN=C(N)N)NC1=O | 11.6 |
| C[C@@H](O)[C@@H]1NC(=O)CSC[C@@H](C(=O)O)NC(=O)[C@H](CC(=O)O)NC(=O)CNC(=O)[C@H](CCCN=C(N)N)NC1=O | 1.3 |
| CC[C@H](C)[C@@H]1NC(=O)CSC[C@@H](C(=O)O)NC(=O)[C@H](CC(=O)O)NC(=O)CNC(=O)[C@H](CCCN=C(N)N)NC1=O | 6 |
| CC(C)(C)C[C@H]1NC(=O)CSC[C@@H](C(=O)O)NC(=O)[C@H](CC(=O)O)NC(=O)CNC(=O)[C@H](CCCN=C(N)N)NC1=O | 22 |
| N=C(N)NCCC[C@@H]1NC(=O)[C@H](CC(=O)O)NC(=O)CSC[C@@H](C(=O)O)NC(=O)[C@H](CC(=O)O)NC(=O)CNC1=O | 25 |
| CC(C)(C)C[C@@H]1NC(=O)CSC[C@@H](C(=O)O)NC(=O)[C@H](CC(=O)O)NC(=O)CNC(=O)[C@H](CCCNC(=N)N)NC1=O | 3.6 |
| N=C(N)NCCC[C@@H]1NC(=O)[C@H](CCC(=O)O)NC(=O)CSC[C@@H](C(=O)O)NC(=O)[C@H](CC(=O)O)NC(=O)CNC1=O | 15 |
| N=C(N)NCCC[C@@H]1NC(=O)[C@@H](CCCN)NC(=O)CSC[C@@H](C(=O)O)NC(=O)[C@H](CC(=O)O)NC(=O)CNC1=O | 31 |
| N=C(N)NCCC[C@@H]1NC(=O)CNC(=O)[C@@H](Cc2ccccc2)SC[C@@H](C(=O)O)NC(=O)[C@H](CC(=O)O)NC(=O)CNC1=O | 29 |
| N=C(N)NCCC[C@@H]1NC(=O)[C@H](CO)NC(=O)CSC[C@@H](C(=O)O)NC(=O)[C@H](CC(=O)O)NC(=O)CNC1=O | 4 |
| NCCC[C@@H]1NC(=O)CSC[C@@H](C(=O)O)NC(=O)[C@H](CC(=O)O)NC(=O)CNC(=O)[C@H](CCCN=C(N)N)NC1=O | 5.6 |
| N=C(N)NCCC[C@@H]1NC(=O)[C@@H](Cc2ccc(O)cc2)NC(=O)CS(=O)(=O)C[C@@H](C(=O)O)NC(=O)[C@H](CC(=O)O)NC(=O)CNC1=O | 2.1 |
| N=C(N)NCCC[C@@H]1NC(=O)[C@@H](Cc2c[nH]cn2)NC(=O)CSC[C@@H](C(=O)O)NC(=O)[C@H](CC(=O)O)NC(=O)CNC1=O | 6.8 |
| CSCC[C@@H]1NC(=O)CSC[C@@H](C(=O)O)NC(=O)[C@H](CC(=O)O)NC(=O)CNC(=O)[C@H](CCCNC(=N)N)NC1=O | 4 |
| N=C(N)NCCC[C@@H]1NC(=O)c2cccc(c2)CSC[C@@H](C(=O)O)NC(=O)[C@H](CC(=O)O)NC(=O)CNC1=O | 19 |
| N=C(N)NCCC[C@@H]1NC(=O)CNC(=O)CCSC[C@@H](C(=O)O)NC(=O)[C@H](CC(=O)O)NC(=O)CNC1=O | 75 |
| CC(C)[C@H]1NC(=O)CSC[C@@H](C(=O)O)NC(=O)[C@H](CC(=O)O)NC(=O)CNC(=O)[C@H](CCCNC(=N)N)NC1=O | 17 |
| N=C(N)NCCC[C@@H]1NC(=O)[C@@H](CC(=O)O)NC(=O)CSC[C@@H](C(=O)O)NC(=O)[C@H](CC(=O)O)NC(=O)CNC1=O | 500 |
| N=C(N)NCCC[C@@H]1NC(=O)[C@H](Cc2c[nH]c3ccccc23)NC(=O)CSC[C@@H](C(=O)O)NC(=O)[C@H](CC(=O)O)NC(=O)CNC1=O | 4 |
| N=C(N)NCCC[C@@H]1NC(=O)CNC(=O)CS(=O)(=O)C[C@@H](C(=O)O)NC(=O)[C@H](CC(=O)O)NC(=O)CNC1=O | 18 |
| N=C(N)NCCC[C@@H]1NC(=O)[C@H](CCC(N)=O)NC(=O)CSC[C@@H](C(=O)O)NC(=O)[C@H](CC(=O)O)NC(=O)CNC1=O | 43 |
| CSCC[C@H]1NC(=O)CSC[C@@H](C(=O)O)NC(=O)[C@H](CC(=O)O)NC(=O)CNC(=O)[C@H](CCCNC(=N)N)NC1=O | 28 |
| N=C(N)NCCC[C@@H]1NC(=O)[C@@H](CO)NC(=O)CSC[C@@H](C(=O)O)NC(=O)[C@H](CC(=O)O)NC(=O)CNC1=O | 22 |
| N=C(N)NCCC[C@@H]1NC(=O)CCNC(=O)CSC[C@@H](C(=O)O)NC(=O)[C@H](CC(=O)O)NC(=O)CNC1=O | 12 |
| N=C(N)NCCC[C@@H]1NC(=O)[C@@H](CCC(=O)O)NC(=O)CSC[C@@H](C(=O)O)NC(=O)[C@H](CC(=O)O)NC(=O)CNC1=O | 260 |
